Activity calls are given as the source filed them. No cut-off for these calls is given here.
Key:
Format in all cases: functional, cell-based
[1] = system: MCF7; assay: Induction of autophagy in human MCF7 cells assessed as increase in LC3-2 expression at 1.5 uM by Western blot analysis; conditions: TDE = time-dependent effect
How it was run: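 MCF-7 (1.5 µM) or MDA-MB-231 (3 µM) cells treated for indicated times. Adherent and floating cells lysed in RIPA with 1 mM PMSF, 4°C for 1 h. Equal protein run on 10-15% SDS-PAGE, transferred to PVDF, blocked with milk or BSA, probed with primary then HRP secondary antibodies, ECL detection; β-actin as loading control.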

[2] = system: MCF7; assay: Induction of autophagy in human MCF7 cells assessed as LC3 lipidation at 1.5 uM in presence of ATG5 siRNA by Western blot analysis
[3] = system: MCF7; assay: Induction of autophagy in human MCF7 cells assessed as induction of autophagic vacuoles at 1.5 uM by MDC-based fluorescence microscopy
How it was run: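 MCF-7 cells treated with 1.5 µM for indicated times. Stained with 0.05 mM monodansylcadaverine and autophagic vacuoles observed by fluorescence microscopy.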

With `Cc1cc(-c2nc3sc4c(c3c(=O)[nH]2)CCN(C)C4)cc(C)c1O` the Activity [1] was “Tde”, the Activity [2] was “inactive” and the Activity [3] was “Active”.

— ChEMBL document CHEMBL4028911, “Discovery of a Small-Molecule Bromodomain-Containing Protein 4 (BRD4) Inhibitor That Induces AMP-Activated Protein Kinase-Modulated Autophagy-Associated Cell Death in Breast Cancer” (J Med Chem, 2017)
